# The source made the active and inactive calls. The calls are words filed in the database; no cut-off is given here.
# Tests used:
# Mus musculus [1] = experiment: Effect on behavioral changes in 8 weeks old MitoPark mouse striatum assessed as TH level at 30 mg/kg/day administered for 3 weeks by […] relative to control; type: functional
# [2] = Unbound brain concentration in C57Bl/6 mouse at 3 mg/kg, po administered for 1 hr; type: ADME, organism-based; details: in vivo
# [3] = Oral biavailability in C57Bl/6 mouse at 10 mg/kg measured after 480 mins by LC-MS/MS analysis; type: ADME, organism-based; details: in vivo
# How it was run: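 Male C57Bl/6 mice (20-25 g) given a single IV dose (2 mg/kg) or oral dose (10 mg/kg). Blood was sampled at 5, 15, 30, 60, 120, 240, 360 and 480 min and plasma prepared by centrifugation. Plasma drug levels were measured by LC/MS/MS. Values are mean (CV%), N=3.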
# [4] = target: Dual specificity protein kinase CLK4 (Homo sapiens, UniProt Q9HAZ1); experiment: Inhibition of CLK4 (unknown origin)
# [5] = target: T1, Peroxisome proliferator-activated receptor gamma (Homo sapiens, UniProt P37231); experiment: Inhibition of peroxisome proliferator-activated receptors gamma (unknown origin)
# T1 sequence (P37231 whole entry): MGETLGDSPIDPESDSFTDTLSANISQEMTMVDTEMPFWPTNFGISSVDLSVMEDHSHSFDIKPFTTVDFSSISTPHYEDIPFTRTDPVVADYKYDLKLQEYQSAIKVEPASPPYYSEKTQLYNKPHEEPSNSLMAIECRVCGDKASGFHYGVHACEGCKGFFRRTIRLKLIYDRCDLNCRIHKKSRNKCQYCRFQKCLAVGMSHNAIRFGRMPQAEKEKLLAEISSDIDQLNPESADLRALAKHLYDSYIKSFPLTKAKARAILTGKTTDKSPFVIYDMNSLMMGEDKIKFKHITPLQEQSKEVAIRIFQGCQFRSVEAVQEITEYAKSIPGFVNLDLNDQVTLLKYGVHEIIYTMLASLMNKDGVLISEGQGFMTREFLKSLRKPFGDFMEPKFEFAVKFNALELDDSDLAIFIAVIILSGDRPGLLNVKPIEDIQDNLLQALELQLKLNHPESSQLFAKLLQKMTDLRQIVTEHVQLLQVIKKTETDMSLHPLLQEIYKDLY
# How it was run: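 Radioligand binding selectivity screen was run at 10 μM, mean of three determinations. Where inhibition exceeded 50%, full concentration-displacement curves were run in triplicate and IC50 was obtained by nonlinear least-squares regression.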
# [6] = Toxicity in C57Bl/6 mouse assessed as change in body weight measured after 11 days; details: in vivo, 264 h, time 11 day
# How it was run: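 Male C57Bl/6 mice, singly housed on a reversed 12 h light cycle, were fed diet formulated to give 3, 10, 30, 60 or 120 mg/kg/day (assumes 3 g/day intake) or untreated diet for 11 days. Body weight and food intake were monitored. Spontaneous locomotion and rearing were recorded over 60 min. On day 11, mice were euthanized 4, 8 or 24 h after dark onset and plasma and brain drug levels measured; n = 5 per group.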
# Mus musculus [7] = experiment: Effect on behavioral phenotype in 11 weeks old MitoPark mouse assessed as decreased rearing behavior at 30 mg/kg/day administered for 6 weeks and measured after 60 mins; type: functional, organism-based
# How it was run: (§1)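 MitoPark mice, 5 weeks old, were allocated by baseline 60-min LMA to untreated diet or diet targeting 30 mg/kg/day (reformulated every 3 weeks). Wild-type littermates received vehicle diet. Body weight and food intake were recorded weekly. 60-min LMA (distance, rearing) was run at 8, 11, 14 and 17 weeks of age.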
# Mus musculus [8] = experiment: Effect on behavioral changes in 8 weeks old MitoPark mouse striatum assessed as HVA level at 30 mg/kg/day administered for 3 weeks by HPLC analysis; type: functional
# How it was run: (§2)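 Striatum from MitoPark mice on diet targeting 30 mg/kg/day or vehicle diet (wild-type littermate controls) was homogenized by sonication in 0.1 M acid at 0.1 g/mL. Samples were held 60 min at 4 °C and centrifuged. Dopamine, DOPAC and HVA were measured by HPLC with electrochemical detection against a 3,4-DHBA internal standard and standard curves. Mean ± SEM.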
# [9] = target: Leucine-rich repeat serine/threonine-protein kinase 2 (Mus musculus) (UniProt Q5S006); experiment: In vivo inhibition of LRRK2 in C57Bl/6 mouse brain assessed as reduction in pSer935 LRRK2 at 30 mg/kg administered for 11 days and measured for 4 to 24 hrs by Western blotting analysis; type: functional, organism-based; details: time 11.0 day
# How it was run: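 Male C57Bl/6 mice, singly housed on a reversed light cycle. Fed drug diet targeted to 3, 10, 30, 60 or 120 mg/kg/day (assuming 3 g/day intake), or untreated diet, for 11 days. Killed 4, 8 or 24 h after dark-cycle onset, n = 5 per group. Cortex immunoblotted for pSer935/total LRRK2 and total LRRK2/GAPDH. Total LRRK2 detected with MJFF2 antibody.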
# [10] = target: Leucine-rich repeat serine/threonine-protein kinase 2 (Mus musculus) (UniProt Q5S006); experiment: In vivo inhibition of LRRK2 in MitoPark mouse brain assessed as total LRRK2 protein level in presence of MJFF-2 antibody by Western blotting analysis; type: functional, organism-based
# How it was run: (§3)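 MitoPark mice fed diet targeted to 30 mg/kg/day, or untreated diet, from 5 weeks of age. Cortex collected after 3, 9 or 15 weeks of treatment, n = 10 per group. Blots probed for pSer935 LRRK2, total LRRK2 (MJFF-2 antibody) and GAPDH. pSer935 reported relative to vehicle-diet MitoPark mice.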
# [11] = target: Leucine-rich repeat serine/threonine-protein kinase 2 (Mus musculus) (UniProt Q5S006); experiment: In vivo inhibition of LRRK2 in 20 weeks old MitoPark mouse kidney assessed as reduction in total LRRK2 protein level at 30 mg/kg/day administered for 15 weeks by Western blotting analysis; type: functional, organism-based
# How it was run: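 MitoPark mice on drug-containing diet targeted to 30 mg/kg/day from 5 weeks of age, with the diet reformulated every 3 weeks to hold the target. Untreated-diet MitoPark and wild-type littermate controls. Killed by CO2 at 20 weeks of age. Lung and kidney taken from 5 mice per group for pSer935 and total LRRK2 immunoblots.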
# Mus musculus [12] = experiment: Effect on behavioral phenotype in MitoPark mouse at baseline assessed as higher rearing behavior at 30 mg/kg/day administered for 3 weeks and measured after 60 mins; type: functional, organism-based; how it was run: as §1
# [13] = target: Leucine-rich repeat serine/threonine-protein kinase 2 (Mus musculus) (UniProt Q5S006); experiment: In vivo inhibition of LRRK2 in MitoPark mouse assessed as reduction in pSer935 LRRK2 at 30 mg/kg administered for 15 weeks and measured after 24 hrs by Western blotting analysis relative to control; type: functional, organism-based; how it was run: as §3
# Mus musculus [14] = experiment: Effect on histological changes in 20 weeks old MitoPark mouse kidney assessed as kidney darkening at 30 mg/kg/day administered for 15 weeks by hematoxylin and eosin staining based microscopic analysis; type: functional, organism-based
# How it was run: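 MitoPark mice were fed diet targeting 30 mg/kg/day or vehicle for 15 weeks and euthanized at 20 weeks of age (n=5/group). Kidney and lung were fixed in 10% neutral buffered formalin, paraffin-embedded, sectioned at 5 µm, H&E-stained and examined microscopically.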
# [15] = target: Leucine-rich repeat serine/threonine-protein kinase 2 (Mus musculus) (UniProt Q5S006); experiment: In vivo inhibition of LRRK2 in C57Bl/6 mouse kidney assessed as total LRRK2 protein level at 10 to 120 mg/kg administered for 11 days and measured after 8 hrs by Western blotting analysis; type: functional, organism-based; details: dose 10-120 mg/kg, time 11.0 day
# How it was run: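 Same 11-day in-diet design in male C57Bl/6 mice: 3-120 mg/kg/day or untreated diet, killed 4, 8 or 24 h after dark-cycle onset, n = 5 per group. Kidneys dissected for Western blot of pSer935 and total LRRK2, with total LRRK2 detected by MJFF-2 antibody.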
# Mus musculus [16] = experiment: Effect on behavioral changes in 14 weeks old MitoPark mouse striatum assessed as DOPAC level at 30 mg/kg/day by HPLC analysis; type: functional; how it was run: as §2
# Chain of Leucine-rich repeat serine/threonine-protein kinase 2 (Mus musculus) (Q5S006 whole entry): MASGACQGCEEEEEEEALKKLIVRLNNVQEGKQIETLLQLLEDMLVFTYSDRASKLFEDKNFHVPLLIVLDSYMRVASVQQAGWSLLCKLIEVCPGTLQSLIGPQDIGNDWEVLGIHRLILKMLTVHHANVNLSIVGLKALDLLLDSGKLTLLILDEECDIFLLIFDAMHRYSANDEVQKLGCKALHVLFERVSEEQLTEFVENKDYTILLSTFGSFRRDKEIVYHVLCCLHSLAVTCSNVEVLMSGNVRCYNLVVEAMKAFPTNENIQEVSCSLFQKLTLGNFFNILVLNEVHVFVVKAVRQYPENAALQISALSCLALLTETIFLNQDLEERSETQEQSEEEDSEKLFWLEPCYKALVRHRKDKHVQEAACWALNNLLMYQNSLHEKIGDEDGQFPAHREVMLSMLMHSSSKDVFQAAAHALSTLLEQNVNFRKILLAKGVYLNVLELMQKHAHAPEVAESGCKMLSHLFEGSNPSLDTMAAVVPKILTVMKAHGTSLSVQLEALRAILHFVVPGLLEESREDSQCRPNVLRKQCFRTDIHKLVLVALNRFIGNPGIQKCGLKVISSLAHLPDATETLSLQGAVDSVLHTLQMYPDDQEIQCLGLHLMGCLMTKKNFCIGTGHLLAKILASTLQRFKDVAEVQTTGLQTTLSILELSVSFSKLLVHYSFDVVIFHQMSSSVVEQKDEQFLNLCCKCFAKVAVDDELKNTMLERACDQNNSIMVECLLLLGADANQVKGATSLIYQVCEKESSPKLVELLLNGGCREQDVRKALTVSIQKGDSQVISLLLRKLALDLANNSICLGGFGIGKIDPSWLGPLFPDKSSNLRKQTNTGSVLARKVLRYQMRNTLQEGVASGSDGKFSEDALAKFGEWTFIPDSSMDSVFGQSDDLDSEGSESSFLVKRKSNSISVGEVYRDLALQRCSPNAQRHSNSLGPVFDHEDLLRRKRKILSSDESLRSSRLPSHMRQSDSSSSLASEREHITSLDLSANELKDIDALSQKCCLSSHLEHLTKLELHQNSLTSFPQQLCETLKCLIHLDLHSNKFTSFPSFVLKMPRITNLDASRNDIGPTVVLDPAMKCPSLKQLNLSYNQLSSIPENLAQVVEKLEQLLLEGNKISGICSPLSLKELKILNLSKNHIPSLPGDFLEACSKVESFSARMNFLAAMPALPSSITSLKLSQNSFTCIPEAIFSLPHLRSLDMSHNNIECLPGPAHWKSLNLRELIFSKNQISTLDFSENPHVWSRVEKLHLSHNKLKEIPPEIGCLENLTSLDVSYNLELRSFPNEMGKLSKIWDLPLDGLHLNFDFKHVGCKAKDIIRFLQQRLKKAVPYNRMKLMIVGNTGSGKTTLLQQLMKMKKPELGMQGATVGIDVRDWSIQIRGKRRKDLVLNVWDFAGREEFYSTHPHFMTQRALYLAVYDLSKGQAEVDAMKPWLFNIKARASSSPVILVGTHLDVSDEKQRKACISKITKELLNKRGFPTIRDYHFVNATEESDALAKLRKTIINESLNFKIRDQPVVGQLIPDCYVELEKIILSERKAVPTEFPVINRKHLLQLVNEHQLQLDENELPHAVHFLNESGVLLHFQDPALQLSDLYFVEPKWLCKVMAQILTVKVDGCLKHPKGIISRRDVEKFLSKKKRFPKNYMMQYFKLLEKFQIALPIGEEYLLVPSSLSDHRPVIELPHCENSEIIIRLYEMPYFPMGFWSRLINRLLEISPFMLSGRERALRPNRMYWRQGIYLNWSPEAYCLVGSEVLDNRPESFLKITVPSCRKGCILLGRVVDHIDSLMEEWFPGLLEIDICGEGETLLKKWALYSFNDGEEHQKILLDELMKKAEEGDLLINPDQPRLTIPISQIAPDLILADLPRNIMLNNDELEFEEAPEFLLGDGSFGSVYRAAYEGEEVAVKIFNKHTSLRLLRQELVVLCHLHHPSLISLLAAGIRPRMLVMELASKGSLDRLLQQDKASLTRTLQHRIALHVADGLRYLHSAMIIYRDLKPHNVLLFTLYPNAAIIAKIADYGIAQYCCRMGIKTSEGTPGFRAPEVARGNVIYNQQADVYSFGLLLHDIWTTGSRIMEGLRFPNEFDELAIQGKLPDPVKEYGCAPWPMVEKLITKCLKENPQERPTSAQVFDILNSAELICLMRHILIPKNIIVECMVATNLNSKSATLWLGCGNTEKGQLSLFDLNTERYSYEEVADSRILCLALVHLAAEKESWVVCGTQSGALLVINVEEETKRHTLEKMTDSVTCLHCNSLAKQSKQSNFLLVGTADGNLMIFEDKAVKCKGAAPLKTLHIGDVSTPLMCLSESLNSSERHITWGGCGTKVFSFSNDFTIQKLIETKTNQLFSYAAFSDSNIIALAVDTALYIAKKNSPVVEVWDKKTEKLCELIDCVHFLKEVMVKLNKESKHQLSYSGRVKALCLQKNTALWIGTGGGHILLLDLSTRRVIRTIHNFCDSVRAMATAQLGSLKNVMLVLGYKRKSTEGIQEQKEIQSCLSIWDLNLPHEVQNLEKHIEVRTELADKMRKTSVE
# Chain of Dual specificity protein kinase CLK4 (Q9HAZ1 whole entry): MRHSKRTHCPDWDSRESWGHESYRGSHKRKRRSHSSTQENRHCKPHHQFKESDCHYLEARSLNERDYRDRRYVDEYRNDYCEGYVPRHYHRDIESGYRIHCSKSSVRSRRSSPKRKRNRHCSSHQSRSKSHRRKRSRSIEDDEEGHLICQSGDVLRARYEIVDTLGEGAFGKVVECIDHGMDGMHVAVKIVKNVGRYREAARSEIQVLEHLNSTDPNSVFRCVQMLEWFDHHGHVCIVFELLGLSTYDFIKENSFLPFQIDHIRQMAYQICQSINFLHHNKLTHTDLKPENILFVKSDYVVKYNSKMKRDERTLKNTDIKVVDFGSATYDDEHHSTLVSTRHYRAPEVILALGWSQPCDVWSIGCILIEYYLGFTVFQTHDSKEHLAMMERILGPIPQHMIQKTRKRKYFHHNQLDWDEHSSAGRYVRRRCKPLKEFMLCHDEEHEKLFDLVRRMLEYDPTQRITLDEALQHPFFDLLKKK
smiles,measurement,setting,value
C[C@@H]1CN(c2cc(-c3n[nH]c4ccc(OC5(C)CC5)cc34)ncn2)C[C@H](C)O1 [MLi-2],Activity,Mus musculus [1],49.89%
same,Drug uptake(free),[2],2.4 nM
same,bioavailability,[3],45%
same,IC50,[4],0.225 µM
same,IC50,[5],6.5 µM
same,Activity,[6],Non-Toxic
same,Activity,Mus musculus [7],Active
same,Activity,Mus musculus [8],267.6 ng/g
same,inhibition,[9],Active
same,inhibition,[10],inactive
same,inhibition,[11],Active
same,Activity,Mus musculus [12],Active
same,inhibition,[13],> 90%
same,Activity,Mus musculus [14],inactive
same,inhibition,[15],Active
same,Activity,Mus musculus [16],7521 ng/g

# From ChEMBL document CHEMBL5653623 (J Pharmacol Exp Ther, 2015)
